# Screening results deposited in PubChem BioAssay by The Scripps Research Institute Molecular Screening Center.
# GALR2 ag – GALR2 (human) receptor agonism | O43603 | GALR2-expressing cells, agonist activation read-out | activation, % (test concentration not listed) | hit rate 0.48% among 140,000 | AID 803; in the data active means activation above about 5%, passing the limit was not always enough;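 further: 0% = vehicle buffer wells and 100% = reference agonist at full effect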
# HIV Rev-RRE inh – inhibitors of HIV-1 Rev-RRE RNA interaction. hit rate 0.79% among 97,000. Rev peptide-RRE RNA binding, FRET. inhibition, % at 8 µM. P05866;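 active means inhibition above the screen-wide mean plus 3 SD, cut at about 35% in these data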;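 further: 0% = median DMSO wells and 100% = median Neomycin B control wells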
# Target sequence (P05866 whole entry, looked up): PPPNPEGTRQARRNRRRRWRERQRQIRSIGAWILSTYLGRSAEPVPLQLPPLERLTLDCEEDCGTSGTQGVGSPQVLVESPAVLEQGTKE
#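 Test system: Cy5-tagged RRE RNA duplex with fluorescein-tagged Rev peptide | Read-out: % inhibition of FRET ratio versus controls | Probe or stimulus: Labelled Rev peptide | Incubation: 5 min RNA-compound premix plus 15 min binding step, 25 °C | Technique: FRET fluorescence readout | Benchmarks: DMSO low control, neomycin B high control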
# GALR2 blocker – GALR2 (human) receptor antagonism; O43603; GALR2-expressing cells, antagonist mode; inhibition, % at 4 µM; hit rate 0.39% among 140,000; in the data active means inhibition above about 27%;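 further: cells stimulated with galanin 1-16 at roughly its EC80; 0% = agonist challenge control and 100% = basal control without agonist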
# S1P2 antag – S1P2 (human) receptor antagonism; O95136; cell-based S1P2 antagonist assay, inhibition at 5 uM; inhibition, % at 5 µM; hit rate 0.21% among 97,000; AID 736; in the data active means inhibition above about 45%;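 further: CRE beta-lactamase reporter cells expressing human S1P2 stimulated with S1P; 0% = agonist at EC80 alone and 100% = agonist plus reference antagonist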
# Target sequence (O95136 whole entry, looked up): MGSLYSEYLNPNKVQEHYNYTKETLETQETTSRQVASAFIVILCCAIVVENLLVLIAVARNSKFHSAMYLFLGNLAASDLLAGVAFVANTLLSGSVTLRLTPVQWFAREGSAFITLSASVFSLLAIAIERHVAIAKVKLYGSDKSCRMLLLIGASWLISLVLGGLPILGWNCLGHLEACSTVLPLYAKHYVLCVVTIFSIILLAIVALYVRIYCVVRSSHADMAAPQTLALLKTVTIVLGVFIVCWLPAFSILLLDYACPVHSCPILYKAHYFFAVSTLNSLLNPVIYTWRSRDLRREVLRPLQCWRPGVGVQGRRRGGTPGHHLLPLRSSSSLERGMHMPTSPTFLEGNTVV
# S1P2 agonist – agonists of human S1P2 receptor. S1P2-expressing cell line, agonist reporter read-out. hit rate 0.46% among 97,000. activation, % at 4.5 µM. AID 729; in the data active means activation above about 16%;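 further: 0% = vehicle low control and 100% = maximal reference agonist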
# EphB4 ephrin blk – blocks human EphB4 binding to ephrin-B2 | P54760 | EphB4 LBD / TNYL-RAW-Alexa532 peptide, fluorescence polarization | inhibition, % at 7 µM | hit rate 0.15% among 97,000;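 active means inhibition above the screen-wide mean inhibition plus 3 SD, cut at about 15% in these data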;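 further: 0% = DMSO wells and 100% = excess unlabeled TNYL-RAW peptide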
# * = called active by the depositor; x = no result given; [ ] = remark or other dose. Only some compounds are listed: those with a hit (about 1.8% of all), similar ones and a draw of the others.
SMILES,GALR2 ag,HIV Rev-RRE inh,GALR2 blocker,S1P2 antag,S1P2 agonist,EphB4 ephrin blk
CCCCN1C(=O)C2(NNc3ccccc3O2)c2ccccc21 (centres undefined),-2,73*,-3,9,-5,2
COc1ccc(CC(=O)Nc2ccc(-c3noc(COc4ccccc4C)n3)cc2)cc1,7.8*,x,4,x,x,x
Cc1ccc(/C=C/C2=Cc3c(sc(NC(=O)CSc4n[nH]c(N)n4)c3C#N)C(C)(C)C2)o1,1,47*,-3,1,-3,0
CN(c1ccccc1C(=O)NCc1ccco1)S(C)(=O)=O,-1,3,-8,9,-4,1
CCOC(=O)/C(C#N)=C\C=C1C=CN(C)C=C1,0,130*[fluorescence artefact?],-7,-24,-3,-12
Fc1ccccc1N1CC(c2ccccc2)C(c2cccs2)=N1 (centres undefined),46*,4,-7,-34,23*,-1
Cc1cccn2c(=O)c3cc(C#N)c(=N)n(CC4CCCO4)c3nc12 (centres undefined),0,6,-4,-5,0,-1
COCCn1c(SCC(=O)Nc2nc3ccccc3s2)nnc1-c1ccoc1C,-2,0,6,-19,16*,-8
CC(C)CN(CC(C)C)c1nc(N)c(C#N)c(CC#N)c1C#N,6.3*,11,-3,-28,-3,-9
Cc1nnc(SCc2ccccc2)n1N,-2,x,0,x,x,x
Cc1cccc(N=c2oc3cc(O)ccc3cc2C(N)=O)c1,66*,47*,-28,-43,30*,-2
Nc1cc2c(cc1C(=O)c1ccc(Cl)cc1)OCCO2,-2,4,-3,-5,-4,-2
CCN(CC)c1ccc(-c2nn3c(-c4n[nH]c5c4CCC5)nnc3s2)cc1,6.3*,20,4,3,-1,-1
Cc1sc2ncnc(NCC3(N4CCOCC4)CCCCC3)c2c1C,-3,4,-6,-11,-5,2
Cc1cccc(NC(=O)Nc2cccc(C#N)c2)n1,0,x,18,x,x,x
COc1cc(OC)cc(C(=O)Nn2cc(C(=O)Nc3c(F)cccc3F)c3ccccc3c2=O)c1,-1,x,-6,x,x,x
O=C(COC(=O)c1ccccc1C(=O)c1ccc(Cl)cc1)NCCc1ccccc1,-1,x,7,x,x,x
COc1cccc(CNC(=O)CN(c2cc(C)cc(C)c2)S(=O)(=O)c2c(C)noc2C)c1,-1,2,7,14,109*,1
CC(C)OC(=O)CN1C(=O)S/C(=C/c2ccc(N3CCCCC3)o2)C1=O,-3,136*[fluorescence artefact?],23,16,-9,-2
Oc1ccc(O)c(-c2cnns2)c1,-4,x,11,x,x,x
CCOc1cc(C(=O)CSc2nnc(CNc3ccc(Cl)cc3)o2)ccc1NC(=O)CC,7.8*,12,27,47*,10,2
O=C(N/N=C/c1ccc(-c2cccc(C(F)(F)F)c2)o1)c1ccccc1Br,-1,60*,1,-8,-3,-8
CCOC(=O)c1c(C)oc2c1c(C(c1cccnc1)N1CCOCC1)c(O)c1ccccc12 (centres undefined),-1,1,16,12,-4,2
OCCN(CCO)c1ncnc2c1sc1nc(N3CCOCC3)c3c(c12)CCCC3,1,2,2,-51,23*,0
COc1ccc(/C=N/n2cnnc2SCCO)cc1OC,0,2,-21,-29,19*,-2
SMILES,GALR2 ag,HIV Rev-RRE inh,GALR2 blocker,S1P2 antag,S1P2 agonist,EphB4 ephrin blk
Cc1ccc2nc3sc(C(=O)NCc4ccco4)c(N)c3cc2c1,-2,37*,17,21,-7,-5
CN1/C(=C\C(=O)c2ccco2)C(C)(C)c2ccccc21,4,11,6,16,18*,-3
O=S(=O)(C/C(=C/CO)S(=O)(=O)c1ccccc1)c1ccccc1,0,8,82*,80*,-8,6
COC(=O)c1cccc(Oc2nc3c(c(=O)n(C)c(=O)n3C)n2C(C)C)c1,-1,10,-16,-13,3,5
Cc1ccc(Nc2nc(N/N=C/c3c[nH]c4ccccc34)nc(N3CCOCC3)n2)cc1,-1,x,16,x,x,x
c1ccc(-c2cn3nc4c(nc3n2)CCCC4)cc1,2,48*,9,11,-1,-4
Cc1ccc(OCCCCn2ccnc2)c(Cl)c1,-3,5,-3,0,-5,-2
Cc1cccc(OCCSCc2nc3ccccc3[nH]2)c1,-2,4,2,8,-7,0
O=C(O)CCN1C(=O)/C(=C/c2ccc(-c3nc4ccccc4s3)o2)SC1=S,0,34,-4,18,-3,2
COc1cc2cc3c(N)c(C(=O)NCc4ccco4)sc3nc2cc1OC,-1,34,7,2,-3,-9
Cc1cc([N+](=O)[O-])cnc1Sc1nccn1C,-2,x,4,x,x,x
CCOc1cc(/C=N\Nc2ccc([N+](=O)[O-])cc2)ccc1OCC(=O)Nc1ccc(C)c(C)c1,-2,35,-7,11,-2,-1
Oc1c(C=Nc2cccc3cccnc23)sc2ccccc12,-1,133*[fluorescence artefact?],18,-2,-3,6
Cc1c(Cl)c([N+](=O)[O-])nn1CC(=O)N1CCCC1,-2,x,-2,x,x,x
CC(C)Cn1c(N)c(C(=O)CSc2ncnc3sc4c(c23)CCCC4)c(=O)n(C)c1=O,-1,x,-9,x,x,x
COc1ccc(N=NC2=C(O)CC(C)(C)CC2=O)c(OC)c1,-2,59*,-4,5,-2,2
Cc1ccc(-c2nn(-c3ccccc3)cc2/C=N/NC(=O)c2ccc(Br)o2)cc1,-1,7,-10,100*,-8,-4
COc1ccc(C2CC(c3c(O)cc(C)oc3=O)=NCCS2)c(OC)c1 (centres undefined),0,x,28*,x,x,x
O=S(=O)(Nc1cccc(-c2cn3cccnc3n2)c1)c1ccc(Cl)cc1,0,x,4,x,x,x
O=C1O/C(=C/c2ccccc2)c2ccccc21,-1,x,4,x,x,x
Oc1ccccc1-c1nnc(-c2ccc(C(F)(F)F)cc2)o1,-2,12,4,19,-5,2
C=CCOc1cccc(C2C(C(=O)c3ccc(C)o3)=C(O)C(=O)N2c2nccs2)c1 (centres undefined),-2,78*,-11,28,-4,2
C=CCn1c(SCc2c(Cl)cccc2Cl)nnc1-c1cccnc1,0,5,-12,0,0,-1
O=C(N/N=C/c1ccccc1OCC(=O)N1CCCC1)C(=O)Nc1ccccc1F,0,x,-8,x,x,x
N#CC(C#N)=Cc1cc2ccccc2nc1N1CCOCC1,-1,x,3,x,x,x
COC(=O)C1=NN(c2ccc(C)cc2)C2(S1)SC(C(C)=O)=C(C)N2c1ccccc1 (centres undefined),-1,37*,-16,-21,1,-2
